Measured values as given in ChEMBL document CHEMBL1177836, “New quinoxaline 1, 4-di-N-oxides: anticancer and hypoxia-selective therapeutic agents” (Eur J Med Chem, 2010).
Converted amounts (≈) assume the structure as drawn.

Columns and labels:
[1] = Cytotoxicity against mouse EAC cells in hypoxic condition assessed as cell viability at 100 ug/ml after 2 hrs by trypan blue exclusion assay; format: functional; settings: Ehrlich, read-out: Activity
Summary of the method: (§1)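 EAC cells aspirated from ascitic fluid of pre-inoculated female Swiss albino mice, suspended at 2.5×10⁶ cells/ml. Compounds freshly diluted in DMSO, 0.1 ml added per tube. Parallel aerobic and anaerobic tube sets; anaerobic tubes gassed with N₂ throughout. Incubation 2 h, then centrifugation. Trypan blue exclusion with haemocytometer counts; % viability = unstained cells/total cells × 100. DMSO-only negative control.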

[2] = Cytotoxicity against mouse EAC cells in hypoxic condition assessed as cell viability at 50 ug/ml after 2 hrs by trypan blue exclusion assay; format: functional; settings: Ehrlich, read-out: Activity; summary of the method: as §1
[3] = system: HepG2; assay: Growth inhibition of human HepG2 cells after 48 hrs by SRB assay; format: functional, cell-based; settings: HepG2, 48 h
Summary of the method: (§2)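 Cells plated at 10⁴ per well and allowed 24 h to attach. Compounds dissolved in DMSO were added at 0.1, 2.5, 5 and 10 µg/ml and incubated 48 h at 37 °C under 5% CO₂. Cells were then fixed, washed and stained with sulforhodamine B, and colour intensity was read on an ELISA reader.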

[4] = Ratio of IC50 for mouse EAC cells in aerobic condition to IC50 for mouse EAC cells in hypoxic condition
[5] = Cytotoxicity against mouse EAC cells in hypoxic condition by trypan blue exclusion assay; format: functional, cell-based; settings: Ehrlich
Summary of the method: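 EAC suspension (2.5×10⁶ cells/ml, from ascitic fluid of pre-inoculated female Swiss albino mice) exposed 2 h to DMSO-dissolved compounds over 1–100 µg/ml, in air or under continuous N₂. Viability by trypan blue exclusion, haemocytometer counts. IC50 taken as the concentration causing 50% mortality in net cell numbers.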

[6] = Cytotoxicity against mouse EAC cells in hypoxic condition assessed as cell viability at 10 ug/ml after 2 hrs by trypan blue exclusion assay; format: functional; settings: Ehrlich, read-out: Activity; summary of the method: as §1
[7] = Cytotoxicity against mouse EAC cells in hypoxic condition assessed as cell viability at 1 ug/ml after 2 hrs by trypan blue exclusion assay; format: functional; settings: Ehrlich, read-out: Activity; summary of the method: as §1
[8] = Cytotoxicity against mouse EAC cells in aerobic condition by trypan blue exclusion assay; format: functional, cell-based; settings: Ehrlich; summary of the method: as §1
[9] = Cytotoxicity against mouse EAC cells in aerobic condition assessed as cell viability at 50 ug/ml after 2 hrs by trypan blue exclusion assay; format: functional; settings: Ehrlich, read-out: Activity; summary of the method: as §1
[10] = Cytotoxicity against mouse EAC cells in aerobic condition assessed as cell viability at 25 ug/ml after 2 hrs by trypan blue exclusion assay; format: functional; settings: Ehrlich, read-out: Activity; summary of the method: as §1
[11] = Cytotoxicity against mouse EAC cells in aerobic condition assessed as cell viability at 10 ug/ml after 2 hrs by trypan blue exclusion assay; format: functional; settings: Ehrlich, read-out: Activity; summary of the method: as §1
[12] = Cytotoxicity against mouse EAC cells in hypoxic condition assessed as cell viability at 5 ug/ml after 2 hrs by trypan blue exclusion assay; format: functional; settings: Ehrlich, read-out: Activity; summary of the method: as §1
[13] = Cytotoxicity against mouse EAC cells in aerobic condition assessed as cell viability at 5 ug/ml after 2 hrs by trypan blue exclusion assay; format: functional; settings: Ehrlich, read-out: Activity; summary of the method: as §1
[14] = Cytotoxicity against mouse EAC cells in aerobic condition assessed as cell viability at 1 ug/ml after 2 hrs by trypan blue exclusion assay; format: functional; settings: Ehrlich, read-out: Activity; summary of the method: as §1
[15] = system: U-251; assay: Growth inhibition of human U251 cells after 48 hrs by SRB assay; format: functional, cell-based; settings: U-251, 48 h; summary of the method: as §2
[16] = Cytotoxicity against mouse EAC cells in hypoxic condition assessed as cell viability at 25 ug/ml after 2 hrs by trypan blue exclusion assay; format: functional; settings: Ehrlich, read-out: Activity; summary of the method: as §1
[17] = system: Ehrlich; assay: Cytotoxicity against mouse EAC cells in hypoxic condition assessed as concentration required for 1% cell survival
[18] = Cytotoxicity against mouse EAC cells in aerobic condition assessed as cell viability at 100 ug/ml after 2 hrs by trypan blue exclusion assay; format: functional; settings: Ehrlich, read-out: Activity; summary of the method: as §1

IC50 [3] [µg/mL]	HCR (IC50 air/IC50 hypoxia ratio) [4]	IC50 [15] [µg/mL]	Structure (SMILES)	viability at 100 µg/mL [1] [%]	viability at 50 µg/mL [2] [%]	IC50 [5] [µg/mL]	viability at 10 µg/mL [6] [%]	viability at 1 µg/mL [7] [%]	IC50 [8] [µg/mL]	viability at 50 µg/mL [9] [%]	viability at 25 µg/mL [10] [%]	viability at 10 µg/mL [11] [%]	viability at 5 µg/mL [12] [%]	viability at 5 µg/mL [13] [%]	viability at 1 µg/mL [14] [%]	viability at 25 µg/mL [16] [%]	Potency [17] [µg/mL]	viability at 100 µg/mL [18] [%]
4.75 (≈ 19 µM)	> 1	> 10	CNc1c(C#N)[n+]([O-])c2cc(Cl)ccc2[n+]1[O-]	72	81.4	> 100	92.7	99.5	> 100	82.7	94	96.7	96	96	100	90.6	> 100	89
5.69 (≈ 17.7 µM)	> 40	> 10	CC(=O)N(C(C)=O)c1c(C#N)[n+]([O-])c2cc(Cl)ccc2[n+]1[O-]	0	1.3	2.5 (≈ 7.8 µM)	12.6	75.4	> 100	78.9	80.7	83.9	30.3	99	99.6	3	22 (≈ 68.6 µM)	77.7
0.77 (≈ 1.85 µM)	> 1.4	> 10	CCOc1ccc(/N=C/c2c(-c3ccccc3)[n+]([O-])c3ccc(OC)cc3[n+]2[O-])cc1	30.5	64.9	70 (≈ 168 µM)	92.9	99.3	> 100	91.1	92.3	95.4	97	99	99.3	84.4	> 100	84.1
4.95 (≈ 12.3 µM)	> 1	> 10	CCOc1ccc(NCc2nc3cc(OC)ccc3[n+]([O-])c2-c2ccccc2)cc1	80.7	87	> 100	98	100	> 100	93.3	97.6	96.3	99	98.6	100	95	> 100	85
6 (≈ 16.2 µM)	–	> 10	COc1ccc(NC(=O)Nc2c(C)[n+]([O-])c3ccc(OC)cc3[n+]2[O-])cc1	–	–	–	–	–	–	–	–	–	–	–	–	–	–	–
> 10	–	> 10	Cc1c(NC(=O)OC(C)C)[n+]([O-])c2cc(Cl)ccc2[n+]1[O-]	90.6	96.3	–	97.3	100	–	96.4	97	98.3	98.3	98.8	100	96	–	92
6 (≈ 19.5 µM)	> 1	> 10	COc1ccc2c(c1)[n+]([O-])c(NC(=O)OC(C)C)c(C)[n+]2[O-]	63.2	76.2	> 100	90.4	94.8	> 100	92.6	97	99	91.9	99	100	82.3	> 100	87.7
–	> 1	–	Cc1c(C(=O)N=[N+]=[N-])[n+]([O-])c2cc(Cl)ccc2[n+]1[O-]	59.1	70.3	> 100	88.3	99.3	> 100	91.2	98	98	92.6	98	100	84.2	> 100	81.8
0.5 (≈ 1.33 µM)	10	> 10	COc1ccc(NC(=O)Nc2c(C)[n+]([O-])c3ccc(Cl)cc3[n+]2[O-])cc1	5.3	10.3	10 (≈ 26.7 µM)	50.2	86.7	100 (≈ 267 µM)	73.3	79.2	83	73.3	98	99.6	24.2	> 100	54.6
3.61 (≈ 13.1 µM)	> 8	> 10	COc1ccc2c(c1)[n+]([O-])c(C(=O)N=[N+]=[N-])c(C)[n+]2[O-]	1.3	6.2	12.5 (≈ 45.4 µM)	58.3	94.5	> 100	77.9	80.7	83.9	81.1	99	94.5	11.3	90 (≈ 327 µM)	56
–	> 7.4	–	N#Cc1c(N)[n+]([O-])c2ccc(Cl)cc2[n+]1[O-]	5	43.5	13.5 (≈ 57.1 µM)	71.3	94	> 100	94.3	95	97.3	87.8	98.8	100	65.1	> 100	94
56.6 (≈ 318 µM)	–	71.2 (≈ 400 µM)	Nc1n[n+]([O-])c2ccccc2[n+]1[O-] [TIRAPAZAMINE]	–	–	–	–	–	–	–	–	–	–	–	–	–	–	–
